# Most compounds without a hit are left out; they make up all but 3.5% or so of the library.
# MrgX1 PAM: positive allosteric modulators of MrgX1, primary screen, HEK293 cells, Fluo-4 calcium flux. 0.63% of 310,000 active. B-score at 10 µM. FDSS; active compounds read high;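 active = plate-corrected calcium response at least 3 library SD above typical, normal starting fluorescence, not activating the receptor alone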;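 note: compound read alongside a low EC10 to EC30 dose of BAM8-22 agonist; peak minus trough fluorescence over baseline measured at the second addition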
# Target sequence (Q96LB2 whole entry, looked up): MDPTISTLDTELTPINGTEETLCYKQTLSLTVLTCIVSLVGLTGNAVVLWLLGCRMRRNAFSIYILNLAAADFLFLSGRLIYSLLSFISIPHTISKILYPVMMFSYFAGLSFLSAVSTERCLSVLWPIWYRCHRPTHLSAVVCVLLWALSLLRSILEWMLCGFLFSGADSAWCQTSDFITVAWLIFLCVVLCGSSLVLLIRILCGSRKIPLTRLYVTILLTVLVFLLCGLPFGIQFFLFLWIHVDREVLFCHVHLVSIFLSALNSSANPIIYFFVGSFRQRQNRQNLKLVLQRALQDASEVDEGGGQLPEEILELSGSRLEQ
# RGS4 act: RGS4 potentiators or activators, primary screen, cell-based, HEK293 M3R inducible RGS4, calcium flux; carbachol calcium flux Fluo4; active compounds read low; B-score at 10 µM; 0.92% of 310,000 active;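 active = B-score of the integrated calcium signal more than 4 SD below the library mean, with starting fluorescence not abnormally high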;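 note: negative B-score means reduced calcium response which marks RGS4 activation or potentiation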
#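 test system = HEK293 cells with stable M3R and inducible RGS4 | schedule = recording 10 s baseline at 1 Hz, 100 s post-agonist | technique = Fluo4-AM (2 µM) calcium-flux fluorescence, kinetic read | measure = Agonist-evoked peak-minus-minimum fluorescence over baseline, integrated ratio, B score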
# MrgX1 agonist: agonists of human MrgX1 receptor, primary screen, HEK293 cells, Fluo-4 calcium flux. B-score at 10 µM. Fluo-4 calcium fluorescence, agonist mode; active compounds read high. 0.44% of 310,000 active. Mas-related G-protein coupled receptor member X1 (Homo sapiens), Q96LB2;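 active = calcium response B-score plate-corrected fluorescence ratio at least 3 library SD, with starting fluorescence B-score inside 5 SD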
#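 Test system: HEK293 cells stably expressing human MrgX1 receptor; amount: 15,000 cells per well; doses: compound delivered in addition one of three; times: overnight plating before 1 h dye loading; detection: Fluo-4 NW calcium-flux fluorescence, kinetic read; read-out basis: B-scored fluorescence response ratio; controls: positive and negative controls per plate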
# RGS4 block: RGS4 inhibitors, primary screen, cell-based, HEK293 M3R inducible RGS4, calcium flux; Fluo-4 calcium flux; active compounds read high; triggered by carbachol at its EC20; B-score at 10 µM; 0.45% of 310,000 active;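 active = B-score, a plate-corrected calcium signal, over three deviations above library mean, with baseline fluorescence within five deviations of library mean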;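 note: RGS4 expression induced by doxycycline in cells with stable M3 receptor; B-score is computed from the integrated fluorescence ratio over baseline after carbachol; higher B-score means a larger calcium signal and so more RGS4 inhibition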
# MrgX1 antag: antagonists of human MrgX1 receptor, primary screen, HEK293 cells, Fluo-4 calcium flux. Mas-related G-protein coupled receptor member X1 (Homo sapiens), Q96LB2. BAM8-22 antagonism; active compounds read low. B-score at 10 µM. 1.3% of 310,000 active;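 active = calcium-response B-score plate-corrected more than 3 library SD below zero, starting fluorescence within 5 deviations, no agonist response on first addition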;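 note: peak minus trough fluorescence over baseline after final BAM8-22 challenge near maximal dose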
# The depositor's hits bear a star; i = inactive; . = no result given.
SMILES,MrgX1 PAM,RGS4 act,MrgX1 agonist,RGS4 block,MrgX1 antag
Cc1nc(S/C(=C/c2ccc(-c3cc(Cl)ccc3C)o2)C(=O)O)n[nH]1,i,i,i,i,-5*
COc1ccc(C(=O)Nc2ccccc2C(=O)O)cc1Cl,i,i,i,i,i
COCc1cc(C)nc(SCc2ccc(Cl)cc2)c1C#N,i,-7.6*,i,i,i
CCOC(=O)CSc1nc(Nc2ccc3c(c2)OCO3)c2ccccc2n1,i,i,i,i,i
CCN(CC)c1ccc(C=C2C(=O)OC(c3ccccc3)OC2=O)cc1 (centres undefined),i,i,27*,i,i
Cc1c(C)n(C)c2ccc(C(=O)NCCN3CCOCC3)cc12,i,i,i,i,i
O=C(NCc1cc([N+](=O)[O-])ccc1O)c1cc(-c2ccncc2)nc2ccccc12,i,-9.1*,i,i,i
Cc1cc(C(C)(C)C)c(O)c(C(C)(C)C)c1,i,i,i,i,i
COc1ccc(/C(C)=N/NC(=O)CNC(=O)/C=C\c2ccccc2OC)c(OC)c1,i,i,i,i,i
Cc1ccc(S(=O)(=O)N2[C@@H](c3ccccc3)C(C(=O)O)=CC[C@H]2c2cccc(C)c2)cc1,i,.,i,.,i
COc1ccc(C2C(C#N)=C(C)NC3=C2C(=O)c2ccccc23)cc1 (centres undefined),i,-7.4*,i,i,i
CSCC[C@H](NC(=O)N1CCn2c1nc1ccccc12)C(=O)N[C@H](Cc1ccccc1)C(=O)O,i,i,i,i,-7.6*
COc1cccc(NC(=O)c2nc(SC)ncc2Cl)c1,i,i,i,i,i
CC12CCC(=O)N1C(C(=O)Nc1ccc(SC(F)F)cc1)CS2 (centres undefined),i,i,i,i,i
COc1ccc(N(CC(=O)NCC(C)C)S(=O)(=O)c2ccccc2)cc1,i,i,i,i,i
C=CCN1C(c2cccc(C(F)(F)F)c2)=CS/C1=C(/C#N)c1nnc(N2CCOCC2)n1-c1ccccc1,i,i,45*,i,i
NS(=O)(=O)c1ccc(NC(=O)CSc2nc3c(c(=O)[nH]2)CCCC3)cc1,i,i,i,i,i
COc1ccc([N+](=O)[O-])cc1NC(=O)CSc1nccc(C)n1,i,i,i,i,i
CSCCC(NC(=O)C1CCC(C)CC1)C(=O)Nc1ccc(NC(C)=O)cc1 (centres undefined),i,i,i,i,i
COC1(OC)C(/C=C/c2ccc(Cl)cc2)C(C#N)(C#N)C1(OC)OC (centres undefined),8.5*,i,i,i,i
C/C(=N\NC(=O)c1c[nH]c2ccccc12)c1ccccn1,i,i,i,i,i
COc1ccc(C)cc1Nc1n[n+](-c2ccccc2)c(-c2ccc(N(C)C)cc2)s1,i,i,34*,i,i
CC[n+]1c(/C=C/Nc2ccccc2)oc2ccc(OC)cc21,i,i,i,i,-7.4*
O=C(CCc1nnc2ccc(N3CCC4(CC3)OCCO4)nn12)Nc1ccc(F)cc1,i,i,i,i,i
CCC(C)NCCCCOc1cc(C)cc(C(C)C)c1 (centres undefined),i,-7.3*,i,i,i
Cc1nc(N/N=C/c2ccc(O)cc2O)cc(N2CCOCC2)n1,i,-7.6*,i,i,i
C=CCOc1ccc(/C=N/NC(=O)c2cc3c(OC)cc(OC)cc3[nH]2)cc1,i,-8.1*,i,i,i
O=C(c1ccc([N+](=O)[O-])s1)N1CCCc2ccccc21,i,-7.7*,i,i,i
CCOC(=O)C1=C(c2ccccc2)NC(=S)NC1c1ccc(C)c([N+](=O)[O-])c1 (centres undefined),i,i,i,i,-4.9*
